Consider five compounds from ChEMBL document CHEMBL1833819, “Dihydroquinazolines as a novel class of Trypanosoma brucei trypanothione reductase inhibitors: discovery, synthesis, and characterization of their binding mode by protein crystallography” (J Med Chem, 2011).

The target in test [1] is T1, Trypanothione reductase (Trypanosoma brucei brucei, UniProt P39051). In words: Inhibition of recombinant trypanothione reductase from Trypanosoma brucei brucei S427 by DTNB-coupled spectrophotometric assay. The gist of the method:
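Recombinant T. brucei brucei S427 TryR tested in a nonenzymatically coupled spectrophotometric assay, where DTNB reduction to TNB is followed as A412 increase. IC50 is the mean of independent duplicates (at least two replicates).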

Test [2] has as its target Trypanothione reductase (Trypanosoma cruzi, UniProt P28593). Briefly: Inhibition of trypanothione reductase from Trypanosoma cruzi by DTNB-coupled spectrophotometric assay.
Test [3] deals with T2, Glutathione reductase, mitochondrial (Homo sapiens, UniProt P00390).
T2 sequence (P00390 whole entry): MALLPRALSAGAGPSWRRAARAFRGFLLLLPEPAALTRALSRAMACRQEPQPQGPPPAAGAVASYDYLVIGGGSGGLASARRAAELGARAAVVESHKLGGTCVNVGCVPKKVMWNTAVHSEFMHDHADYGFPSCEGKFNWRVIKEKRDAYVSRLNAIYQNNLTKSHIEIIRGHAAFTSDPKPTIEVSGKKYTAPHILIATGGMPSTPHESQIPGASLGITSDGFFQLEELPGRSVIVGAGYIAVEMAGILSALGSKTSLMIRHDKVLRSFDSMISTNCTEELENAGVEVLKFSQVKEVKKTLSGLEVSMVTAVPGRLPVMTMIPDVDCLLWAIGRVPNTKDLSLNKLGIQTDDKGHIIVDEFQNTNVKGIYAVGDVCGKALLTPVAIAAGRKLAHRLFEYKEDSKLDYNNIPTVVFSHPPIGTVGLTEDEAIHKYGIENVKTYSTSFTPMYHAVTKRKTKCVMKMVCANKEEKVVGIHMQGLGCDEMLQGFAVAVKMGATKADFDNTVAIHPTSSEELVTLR
Briefly: Inhibition of human glutathione reductase.

In test [4] the test system is Trypanosoma brucei brucei. In words: Antitrypanosomal activity against blood stream form Trypanosoma brucei brucei by resazurin fluorescence-based viability assay. The class given is functional, organism-based. An outline of the steps: (§1)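 Bloodstream-form T. b. brucei parasites and MRC5 cells were assayed in resazurin fluorescence-based viability tests. […] Pentamidine served as the positive control in all T. brucei plates.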
A general note: The colour change of resazurin is a common sign of viable cells or microbes.

For test [5], the target named is T1, Trypanothione reductase. In words: Competitive inhibition of recombinant trypanothione reductase from Trypanosoma brucei brucei S427 by Lineweaver burk method.
For test [6], the target named is T1, Trypanothione reductase. In words: Mixed type inhibition of recombinant trypanothione reductase from Trypanosoma brucei brucei S427 by Lineweaver burk method.
For another test, the system named is MRC5. In words: Cytotoxicity against human MRC5 cells by resazurin fluorescence-based viability assay. The class given is cell-based. The gist of the method: as §1

Molecules are shown by their SMILES.

T1 sequence (P39051 whole entry): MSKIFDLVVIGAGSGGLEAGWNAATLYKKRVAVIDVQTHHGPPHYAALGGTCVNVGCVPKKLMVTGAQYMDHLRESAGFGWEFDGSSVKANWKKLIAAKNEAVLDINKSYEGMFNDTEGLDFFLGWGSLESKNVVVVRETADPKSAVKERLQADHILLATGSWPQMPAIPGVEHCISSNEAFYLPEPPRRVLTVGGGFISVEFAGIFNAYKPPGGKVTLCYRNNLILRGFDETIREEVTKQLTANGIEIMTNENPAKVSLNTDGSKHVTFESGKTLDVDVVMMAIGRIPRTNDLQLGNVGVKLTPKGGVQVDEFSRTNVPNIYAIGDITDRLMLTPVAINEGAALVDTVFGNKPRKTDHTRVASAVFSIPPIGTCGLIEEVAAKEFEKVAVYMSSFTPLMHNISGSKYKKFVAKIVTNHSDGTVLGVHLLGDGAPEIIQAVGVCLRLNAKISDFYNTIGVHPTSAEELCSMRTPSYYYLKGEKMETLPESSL
Trypanothione reductase (Trypanosoma cruzi, UniProt P28593), sequence (P28593 whole entry): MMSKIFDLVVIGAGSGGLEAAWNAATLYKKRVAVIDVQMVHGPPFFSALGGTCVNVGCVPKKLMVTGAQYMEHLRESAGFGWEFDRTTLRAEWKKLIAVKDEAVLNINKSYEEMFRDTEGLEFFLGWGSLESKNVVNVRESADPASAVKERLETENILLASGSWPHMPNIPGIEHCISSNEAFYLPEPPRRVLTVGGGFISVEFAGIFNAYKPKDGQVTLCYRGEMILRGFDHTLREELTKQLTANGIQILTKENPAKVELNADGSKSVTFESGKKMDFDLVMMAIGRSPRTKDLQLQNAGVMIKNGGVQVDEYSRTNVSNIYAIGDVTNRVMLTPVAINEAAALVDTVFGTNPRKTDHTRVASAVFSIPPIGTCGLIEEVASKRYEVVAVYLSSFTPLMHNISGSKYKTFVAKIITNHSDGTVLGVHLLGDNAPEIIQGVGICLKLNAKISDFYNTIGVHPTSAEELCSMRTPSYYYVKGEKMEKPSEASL

Take `COC(=O)CN1C(C)=Nc2ccc(C)cc2C1c1ccccc1` (racemic): the figures for the IC50 on Trypanothione reductase [1] and on Trypanothione reductase [2] were 67000 nM and 38000 nM, respectively.
Turning to `COC(=O)CN1C(C)=Nc2ccc(Br)cc2C1c1ccccc1` (racemic), the values for the IC50 (on Trypanothione reductase [1]; in test [3]; on Trypanothione reductase [2]) were 6800 nM, over 100000 nM and 19000 nM, respectively. Also, in test [4], the response was half-maximal at 40000 nM (EC50).
On to `CC1=Nc2ccc(Cl)cc2C(c2ccccc2)N1CCNC(=O)c1ccco1` (racemic), for which the Ki (usually the equilibrium dissociation constant of an inhibitor or competing ligand from its target) on Trypanothione reductase [5] stood at 440 nM; at Trypanothione reductase [6], 2270 nM. In addition, at Trypanothione reductase [1], the half-inhibitory concentration (IC50) (as a rule, the midpoint of a concentration-inhibition curve) came out at 860 nM. In addition, the half-maximal effective concentration (EC50) – broadly, the concentration needed to bring the measured effect to its halfway point – with MRC5 came out at 22000 nM; in test [4] it was 19000 nM.
Turning to `CC1=Nc2ccc(Cl)cc2C(c2ccccc2)N1CCN1CCN(C(=O)CN(C)C)CC1` (racemic), the inhibition constant Ki is 270 nM on Trypanothione reductase [5] and 1780 nM on Trypanothione reductase [6]. On Trypanothione reductase [1], the IC50 came out at 370 nM. Besides, the 50% effective concentration (EC50) in the test on MRC5 stood at 6000 nM; in test [4], 5600 nM.
With `CC1=Nc2ccc(Cl)cc2C(c2ccc(C)cc2)N1CCCN(C)C` (racemic), the Ki was 190 nM at Trypanothione reductase [5] and 1460 nM on Trypanothione reductase [6]. For the same compound, the IC50 on Trypanothione reductase [1] came to 230 nM. Besides, the EC50 in the test on MRC5 is 1900 nM; in test [4], 730 nM.
